Test results: ChEMBL document CHEMBL1926564, “Design, synthesis and biological activity of original pyrazolo-pyrido-diazepine, -pyrazine and -oxazine dione derivatives as novel dual Nox4/Nox1 inhibitors” (Bioorg Med Chem, 2011)

Experiments:
[1] = molecular target: T1, NADPH oxidase 1 (Homo sapiens, UniProt Q9Y5S8); assay: Antagonist activity at human NOX1 expressed in CHO cell membrane coexpressing tetracylin repressor assessed as inhibition of ROS production after 20 mins by cell-free amplex red assay; assay type: functional
T1 sequence (Q9Y5S8 whole entry): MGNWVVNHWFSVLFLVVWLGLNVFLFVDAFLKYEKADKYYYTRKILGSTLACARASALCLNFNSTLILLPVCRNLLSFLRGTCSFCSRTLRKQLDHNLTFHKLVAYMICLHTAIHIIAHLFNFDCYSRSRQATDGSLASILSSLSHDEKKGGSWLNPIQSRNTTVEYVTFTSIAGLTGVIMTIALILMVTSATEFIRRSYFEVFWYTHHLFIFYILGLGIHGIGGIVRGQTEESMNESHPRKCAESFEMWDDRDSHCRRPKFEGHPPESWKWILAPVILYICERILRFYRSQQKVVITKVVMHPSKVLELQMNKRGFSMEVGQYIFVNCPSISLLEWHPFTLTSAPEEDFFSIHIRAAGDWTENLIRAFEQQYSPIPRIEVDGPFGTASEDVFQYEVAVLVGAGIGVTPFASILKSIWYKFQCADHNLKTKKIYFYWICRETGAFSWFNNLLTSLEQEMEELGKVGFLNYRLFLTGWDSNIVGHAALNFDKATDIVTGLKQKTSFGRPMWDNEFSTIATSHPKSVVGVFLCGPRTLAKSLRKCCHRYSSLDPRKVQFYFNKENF
In short: (§1)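 Membranes from tetracycline-induced (24 h) Nox-expressing cells or human PMN (Nox2), sucrose-gradient purified; or xanthine oxidase. Incubated in PBS with Amplex Red, HRP and cofactors; NADPH (Nox) or xanthine starts ROS. Compound 1 nM–100 µM, 20 min at 37 °C, plate-reader. Background without membranes or agonist. Ki by Cheng-Prusoff; mean of ≥3 experiments in triplicate.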

[2] = molecular target: T2, NADPH oxidase 4 (Homo sapiens, UniProt Q9NPH5); assay: Antagonist activity at human NOX4 expressed in CHO cell membrane coexpressing tetracylin repressor assessed as inhibition of ROS production after 20 mins by cell-free amplex red assay; assay type: functional; settings: in the assay text read “HEK293 cell membrane” for “CHO cell membrane”; in short: as §1
T2 sequence (Q9NPH5 whole entry): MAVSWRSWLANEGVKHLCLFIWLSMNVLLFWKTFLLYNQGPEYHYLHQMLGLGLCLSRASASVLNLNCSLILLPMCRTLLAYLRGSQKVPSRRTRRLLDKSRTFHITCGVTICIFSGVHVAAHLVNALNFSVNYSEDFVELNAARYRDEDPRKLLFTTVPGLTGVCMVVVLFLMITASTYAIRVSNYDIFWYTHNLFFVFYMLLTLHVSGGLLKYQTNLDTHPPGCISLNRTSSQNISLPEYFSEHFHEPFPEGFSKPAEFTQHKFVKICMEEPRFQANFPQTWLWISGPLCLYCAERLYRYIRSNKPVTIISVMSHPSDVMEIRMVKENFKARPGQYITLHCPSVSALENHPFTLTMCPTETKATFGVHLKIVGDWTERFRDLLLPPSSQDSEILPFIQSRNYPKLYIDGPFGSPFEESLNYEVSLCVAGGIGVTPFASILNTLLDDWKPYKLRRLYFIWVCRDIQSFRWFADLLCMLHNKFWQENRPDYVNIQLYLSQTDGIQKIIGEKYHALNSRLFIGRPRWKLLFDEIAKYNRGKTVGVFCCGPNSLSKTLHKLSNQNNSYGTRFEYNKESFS

[3] = molecular target: T3, NADPH oxidase 5 (Homo sapiens, UniProt Q96PH1); assay: Antagonist activity at human NOX5 assessed as inhibition of ROS production after 20 mins by cell-free amplex red assay; assay type: functional; in short: as §1
T3 sequence (Q96PH1 whole entry): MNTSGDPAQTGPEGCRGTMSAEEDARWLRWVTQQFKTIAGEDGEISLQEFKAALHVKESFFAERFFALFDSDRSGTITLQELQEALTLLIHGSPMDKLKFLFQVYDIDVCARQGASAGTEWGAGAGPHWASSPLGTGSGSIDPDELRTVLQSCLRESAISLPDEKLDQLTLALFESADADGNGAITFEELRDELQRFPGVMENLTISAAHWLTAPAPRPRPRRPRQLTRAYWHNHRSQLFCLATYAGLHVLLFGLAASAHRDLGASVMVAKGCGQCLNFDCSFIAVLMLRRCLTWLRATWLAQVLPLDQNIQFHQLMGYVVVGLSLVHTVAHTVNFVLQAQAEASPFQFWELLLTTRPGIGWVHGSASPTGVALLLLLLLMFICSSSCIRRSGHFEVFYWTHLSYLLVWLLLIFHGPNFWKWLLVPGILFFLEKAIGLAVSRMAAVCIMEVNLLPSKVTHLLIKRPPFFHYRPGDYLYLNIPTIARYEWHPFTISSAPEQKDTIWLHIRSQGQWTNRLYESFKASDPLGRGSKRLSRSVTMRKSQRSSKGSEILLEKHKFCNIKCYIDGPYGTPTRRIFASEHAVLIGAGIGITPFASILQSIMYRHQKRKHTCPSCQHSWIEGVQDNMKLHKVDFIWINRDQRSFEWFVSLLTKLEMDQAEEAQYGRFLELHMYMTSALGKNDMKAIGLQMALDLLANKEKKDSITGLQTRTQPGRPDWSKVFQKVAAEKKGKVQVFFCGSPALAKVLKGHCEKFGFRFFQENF

[4] = Cmax in Sprague-Dawley rat at 5 mg/kg, iv; assay type: ADME, organism-based; parameters: dose 5 mg/kg, route intravenous; settings: in vivo
In short: (§2)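 Rats in two groups of three: 5 mg/kg iv in EDPW (10% EtOH, 10% DMA, 30% PG, 50% water) or 10 mg/kg oral in aqueous 0.5% CMC/0.25% Tween 20. Carotid arterial cannula blood sampled up to 24 h. Plasma levels by LC/MS/MS (LLOQ 1.00 ng/mL); noncompartmental analysis.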

[5] = Volume of distribution at steady state in Sprague-Dawley rat at 5 mg/kg, iv; assay type: ADME, organism-based; parameters: dose 5 mg/kg, route intravenous; settings: in vivo, read-out: Vdss; in short: as §2
[6] = Oral bioavailability in Sprague-Dawley rat at 10 mg/kg; assay type: ADME, organism-based; settings: in vivo; in short: as §2
[7] = Cmax in Sprague-Dawley rat at 10 mg/kg, po; assay type: ADME, organism-based; parameters: dose 10 mg/kg, route oral; settings: in vivo; in short: as §2
[8] = Half life in Sprague-Dawley rat at 10 mg/kg, po; assay type: ADME, organism-based; parameters: dose 10 mg/kg, route oral; settings: in vivo; in short: as §2
[9] = Clearance in human liver microsomes assessed per mg of protein at 0.5 uM; assay type: ADME, Microsome; settings: read-out: CLH
In short: (§3)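 Pooled rat (male Sprague Dawley) or human (mixed-sex) liver microsomes at 0.5 mg/mL final, 0.1 M phosphate pH 7.4, compound 0.5 µM final, 0.25% DMSO, 37 °C; 1 mM NADPH starts reaction. Sampled 0–45 min, methanol quench with internal standard, LC/MS-MS; intrinsic clearance from compound loss.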

[10] = Clearance in Sprague-Dawley rat liver microsomes assessed per mg of protein at 0.5 uM; assay type: ADME, Microsome; settings: read-out: CLH; in short: as §3
[11] = Apparent permeability across human Caco2 cells at 10 uM after 2 hrs; assay type: ADME, cell-based; settings: Caco-2
In short: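 Caco-2 monolayers grown 20 days, TEER >800 ohm·cm². Compound 10 µM final in HBSS pH 6.5 (1% DMSO), dosed apical (A→B) or basolateral (B→A), 2 h at 37 °C; both compartments sampled, LC–MS/MS cassette analysis with 5-point calibration.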

[12] = Fraction unbound in rat plasma containing 50% plasma protein; assay type: ADME, cell-free
In short: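 Rat plasma protein binding in 50% plasma; fraction unbound reported.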

A Ki [1] of 101 nM, a Ki [2] of 72 nM and a Ki [3] of 414 nM were found for `Cl.O=c1c2c3n(c(=O)cc2[nH]n1-c1ccccc1Cl)CCCN(Cc1ccccc1)C3` in this work. The Cmax [4] was 42300 ng/mL, the Vd [5] was 0.28 L/kg and the bioavailability [6] was 53%. For the same compound, the Cmax [7] was 14900 ng/mL, the half-life [8] was 2.37 h and the microsomal CLint at 0.5 µM [9] was 35 µL/min/mg. For the same compound, the microsomal CLint at 0.5 µM [10] was 64 µL/min/mg, the Papp at 2 h, 10 µM [11] was 42.2 ×10⁻⁶ cm/s and the fraction unbound [12] was 0.12.
A Ki [1] of 113 nM, a Ki [2] of 67 nM and a Ki [3] of 543 nM were found for `Cl.O=c1c2c3n(c(=O)cc2[nH]n1-c1ccccc1Cl)CCCN(Cc1ccccn1)C3` in this work. For the same compound, the Cmax [4] was 21800 ng/mL, the Vd [5] was 0.47 L/kg and the bioavailability [6] was 42%. For the same compound, the Cmax [7] was 11300 ng/mL, the half-life [8] was 3.63 h and the microsomal CLint at 0.5 µM [9] was 13.9 µL/min/mg. The microsomal CLint at 0.5 µM [10] was 27.5 µL/min/mg, the Papp at 2 h, 10 µM [11] was 1.8 ×10⁻⁶ cm/s and the fraction unbound [12] was 0.026.
